Assay results as given in ChEMBL document CHEMBL1143266, “Synthesis of spiro[chroman-2,4'-piperidin]-4-one derivatives as acetyl-CoA carboxylase inhibitors” (Bioorg Med Chem Lett, 2009).

Experiments:
[1] = (§1) Inhibition of acetyl-CoA carboxylase in rat skeletal muscle by HPLC at 1 uM/L; assay type: tissue-based, Muscle tissue
How it was run: (§2)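 Biotinylated enzyme bound on a streptavidin column, eluted with 5 mM biotin, and protein quantified by Bradford. Buffer was 50 mM HEPES pH 7.5, 20 mM MgCl₂, 10 mM tripotassium citrate, 0.075% BSA, 2 mM ATP, 1 mM acetyl-CoA and 17.6 mM NaHCO₃, stopped with 10% perchloric acid. HPLC read-out measured acetyl-CoA loss and/or malonyl-CoA formation.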

[2] = Inhibition of acetyl-CoA carboxylase in rat skeletal muscle by HPLC; assay type: tissue-based, Muscle tissue
[3] = organism: Rattus norvegicus; assay: Inhibition of acetyl-CoA carboxylase in rat skeletal muscle by HPLC at 10 uM; assay type: tissue-based; details: Muscle tissue; how it was run: as §2
[4] = system: Mus musculus; assay: Reduction in respiratory quotient in ip dosed C57BL/6J mouse administered once a day for 8 days measured after 24 hrs of day 7 acclimatization in presence of high carbohydrate; assay type: functional, organism-based
How it was run: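 C57BL/6J mice aged 7–8 weeks on normal chow (carbohydrate 64%, fat 7%, protein 20%), n = 8 per group, got vehicle or 30 or 60 mg/kg ip once daily for 8 days. After 24 h cage acclimatization from day 7, O₂ consumption and CO₂ production were recorded immediately post-dose. The first 30 min were excluded, and RQ was averaged over the initial 8 h and compared by Student's t test.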

[5] = Membrane permeability at pH 6.8 by PAMPA; assay type: ADME; details: read-out: permeability
[6] = organism: Rattus norvegicus; assay: as §1; assay type: tissue-based; details: Muscle tissue; how it was run: as §2
[7] = organism: Rattus norvegicus; assay: Inhibition of acetyl-CoA carboxylase in rat skeletal muscle by HPLC at 5 uM; assay type: tissue-based; details: Muscle tissue; how it was run: as §2

Work on `O=C1CC2(CCN(C(=O)N3c4ccccc4Oc4ccccc43)CC2)Oc2ccc(N3CCOCC3)cc21` yielded an IC50 [1] of 99 nM.

In the case of `O=C1CC2(CCN(C(=O)c3cc(-c4ccccc4)nc(-c4ccccc4)c3)CC2)Oc2cc(N3CCCCC3)ccc21`, the IC50 [2] is reported as 36 nM and the inhibition [3] is reported as > 90%.

Compound `O=C1CC2(CCN(C(=O)N3c4ccccc4Sc4ccccc43)CC2)Oc2ccc(N3CCOCC3)cc21` has an inhibition [3] of 64%.

For `O=C1CC2(CCN(C(=O)c3cc(-c4ccccc4)nc(-c4ccccc4)c3)CC2)Oc2ccc(N3CCCC3=O)cc21`, the IC50 [2] was 14 nM, the inhibition [3] was > 90% and the Activity [4] was “Dose-dependent effect”. The Papp [5] was 26.8 ×10⁻⁶ cm/s.

In the case of `O=C1CC2(CCN(C(=O)N3c4ccccc4Oc4ccccc43)CC2)Oc2cc(N3CCOCC3)ccc21`, the IC50 [1] is reported as 208 nM.

For `O=C1CC2(CCN(C(=O)c3cc(-c4ccccc4)nc(-c4ccccc4)c3)CC2)Oc2ccccc21`, the IC50 [2] was 1200 nM and the inhibition [3] was > 90%.

`CCCC(=O)Nc1ccc2c(c1)C(=O)CC1(CCN(C(=O)N3c4ccccc4CCc4ccccc43)CC1)O2` gave an inhibition [3] of 4%.

For `O=C(c1c2ccccc2cc2ccccc12)N1CCC(N2CCC[C@@H](C(=O)N3CCOCC3)C2)CC1`, the inhibition [3] was > 90%.

With `Cc1cc2c(cc1N1CCOCC1)C(=O)CC1(CCN(C(=O)c3cc(-c4ccccc4)nc(-c4ccccc4)c3)CC1)O2` the IC50 [2] was 2 nM and the inhibition [3] was > 90%.

In the case of `CCCC(=O)Nc1ccc2c(c1)C(=O)CC1(CCN(C(=O)c3cc(-c4ccccc4)nc(-c4ccccc4)c3)CC1)O2`, the IC50 [2] is reported as 6 nM and the inhibition [3] is reported as > 90%.

Compound `COc1cc(C(=O)N2CCC3(CC2)CC(=O)c2cc(Nc4ccnn4C)ccc2O3)nc2c(OC)cccc12` has an inhibition [6] of 100%.

In the case of `CN1CCN(c2ccc3c(c2)OC2(CCN(C(=O)c4cc(-c5ccccc5)nc(-c5ccccc5)c4)CC2)CC3=O)CC1`, the IC50 [2] is reported as 27 nM and the inhibition [3] is reported as > 90%.

With `CC(=O)N[C@H](C)C#Cc1ccc2c(c1)C(=O)CC1(CCN(C(=O)c3cc(-c4ccccc4)nc(-c4ccccc4)c3)CC1)O2` the IC50 [2] was 61 nM and the inhibition [3] was > 90%.

In the case of `CC1COCC(C)N1c1ccc2c(c1)OC1(CCN(C(=O)c3cc(-c4ccccc4)nc(-c4ccccc4)c3)CC1)CC2=O` (centres undefined), the IC50 [2] is reported as 59 nM and the inhibition [3] is reported as > 90%.

`O=C1CC2(CCN(C(=O)N3c4ccccc4Sc4ccccc43)CC2)Oc2ccccc21` showed an inhibition [3] of 16%.

With `O=C1CC2(CCN(C(=O)c3cc(-c4ccccc4)nc(-c4ccccc4)c3)CC2)Oc2cc(N3CCCC3)ccc21` the IC50 [2] was 61 nM and the inhibition [3] was > 90%.

For `O=C1CC2(CCN(C(=O)N3c4ccccc4Oc4ccccc43)CC2)Oc2ccccc21`, the inhibition [7] was 51%.

With `COc1cc(C(=O)N2CCC3(CC2)CC(=O)c2cc(-c4nc[nH]n4)ccc2O3)nc2c(OC)cccc12` the inhibition [6] was 100%.

Work on `CCCC(=O)Nc1ccc2c(c1)C(=O)CC1(CCN(C(=O)N3c4ccccc4Sc4ccccc43)CC1)O2` yielded an inhibition [3] of 48%.

With `CCCC(=O)N(C)c1ccc2c(c1)C(=O)C(C)(C)C1(CCN(C(=O)c3cc(-c4ccccc4)nc(-c4ccccc4)c3)CC1)O2` the inhibition [3] was 83%.

`O=C1CC2(CCN(C(=O)N3c4ccccc4Oc4ccccc43)CC2)Oc2ccc(N3CCCC3=O)cc21` gave an IC50 [1] of 236 nM.

`CCCC(=O)Nc1ccc2c(c1)C(=O)CC1(CCN(C(=O)N3c4ccccc4Oc4ccccc43)CC1)O2` showed an IC50 [1] of 101 nM.

With `O=C1CC2(CCN(C(=O)N3c4ccccc4CCc4ccccc43)CC2)Oc2ccc(N3CCOCC3)cc21` the inhibition [3] was 7%.

With `CC1(C)C(=O)c2ccccc2OC12CCN(C(=O)c1cc(-c3ccccc3)nc(-c3ccccc3)c1)CC2` the inhibition [3] was 44%.

For `O=C1CC2(CCN(C(=O)c3cc(-c4ccccc4)nc(-c4ccccc4)c3)CC2)Oc2cc(N3CCOCC3)ccc21`, the IC50 [2] was 26 nM and the inhibition [3] was > 90%.

With `O=C1CC2(CCN(C(=O)c3cc(-c4ccccc4)nc(-c4ccccc4)c3)CC2)Oc2ccc(N3CCOCC3)cc21` the IC50 [2] was 6 nM and the inhibition [3] was > 90%.
